From PMC10783423 (Medicine, 2024)
pIC50: −log10 of the molar value. Ends that are not written are not given here.

target: Human thrombin (Homo sapiens, UniProt P00734); test: Thrombin inhibitory assay with chromogenic substrate S-2238; type: biochemical
In short: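 Human thrombin (2 U/mL working solution) premixed with test peptide at a range of concentrations. Chromogenic substrate S-2238 (1 mM solution) then added; blanks received buffer instead. All components were in 50 mM Tris-HCl, pH 7.5. Reaction ran 5 min at 37°C, with absorbance read at 375 nm. IC50 was taken as the peptide concentration giving 50% thrombin inhibition.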

First: AEGYA [P1]
Second: EVVNQ [P2]
The pIC50 of the first is 0.92 log units higher: 6.28 for the first, 5.36 for the second. The first is the more potent here.

Compared with FASRW [P5], FFQQSGG [FFQQSGG] is 3.00 log units lower in pIC50: 5.57 for the first, 2.57 for the second. The first is the more potent here.

Going from FVEIQAL [FVEIQAL] to SLVTKVS [SLVTKVS], the pIC50 falls from 3.28 to 2.36 (0.92 log units). The first is the more potent here.
